Platelet DG rel – modulates dense granule release in human platelets; human platelet-rich plasma, SFLLRN dense granule ATP release, luminescence; inhibition, %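 (compounds screened at 7.5 µM in platelet-rich plasma)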; 0.22% of 300,000 active; AID 1663;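 active means mean replicate score, as percent of positive control, at or above 50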
thrombin 1536 – thrombin (human) inhibition. AID 1046. alpha-thrombin, Boc-VPR-AMC fluorogenic substrate cleavage. inhibition, % at 5 µM. 0.26% of 220,000 active. P00734;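 active means inhibition at or above 40%; inactive means inhibition below 40%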;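 further: 0% = enzyme with no compound and 100% = wells without enzyme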
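System – human alpha-thrombin protein · Reagent – Boc-VPR-AMC substrate, 15 µM final · Compound – 5 µM single dose in 0.2% DMSO · Schedule – reaction at room temperature · Technique – AMC fluorescence at 355 nm excitation and 460 nm emission · Read-out basis – % inhibition relative to enzyme controls and enzyme-free blanks · Control set – no-compound enzyme wells and no-enzyme blanks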
hK5 inh – kallikrein 5 (human) inhibition. inhibition, % at 5 µM. 0.59% of 210,000 active. AID 873. recombinant hK5, fluorogenic AMC substrate cleavage. Q9Y337;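 active means inhibition of 40% or more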;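 further: 0% = enzyme controls without compound and 100% = no-enzyme blanks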
Wee1 degr inh – human Wee1 degradation inhibition, primary screen; 1.2% of 220,000 active; reporter increase, % at 5 µM; P30291; HeLa Luc-Wee1K328M stability, luciferase luminescence; 100% = proteasome inhibitor MG132 effect; AID 1321;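 active means activation above the mean of all tested compounds plus 3 SD, set per screening run, cut at about 8.8% in these data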;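 further: cells exposed to compound for 20 h before luminescence read; 0% = DMSO alone and 100% = MG132 at 30 µM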
FXIa inh – inhibitors of human coagulation factor XIa. P03951. purified FXIa, Boc-Glu-Ala-Arg-AMC fluorogenic substrate. inhibition, % at 5 µM. 0.14% of 220,000 active. AID 798;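 active means inhibition of at least 40%; inactive means inhibition below 40%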;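 further: fluorescence of freed AMC excited at 355 nm; 0% = enzyme without compound and 100% = no enzyme blank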
FXIIa inh – inhibitors of human coagulation factor XIIa. AID 800. 0.3% of 220,000 active. inhibition, % at 5 µM. purified FXIIa, Boc-QGR-AMC fluorogenic substrate, 2 h; in the data active means inhibition above about 40%;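 further: 0% = enzyme with no compound and 100% = blank without enzyme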
Target sequence (P00748 20-372 limits assumed): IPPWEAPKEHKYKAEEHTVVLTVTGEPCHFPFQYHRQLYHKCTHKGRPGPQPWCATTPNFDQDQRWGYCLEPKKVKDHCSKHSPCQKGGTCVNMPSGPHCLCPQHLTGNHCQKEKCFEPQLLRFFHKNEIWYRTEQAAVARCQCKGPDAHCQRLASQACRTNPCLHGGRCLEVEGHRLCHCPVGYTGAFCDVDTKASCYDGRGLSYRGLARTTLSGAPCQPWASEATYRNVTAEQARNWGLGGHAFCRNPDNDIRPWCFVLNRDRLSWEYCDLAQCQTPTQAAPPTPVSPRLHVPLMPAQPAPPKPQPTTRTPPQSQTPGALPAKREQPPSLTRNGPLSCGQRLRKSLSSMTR
Target sequence (P00748 373-615 limits assumed): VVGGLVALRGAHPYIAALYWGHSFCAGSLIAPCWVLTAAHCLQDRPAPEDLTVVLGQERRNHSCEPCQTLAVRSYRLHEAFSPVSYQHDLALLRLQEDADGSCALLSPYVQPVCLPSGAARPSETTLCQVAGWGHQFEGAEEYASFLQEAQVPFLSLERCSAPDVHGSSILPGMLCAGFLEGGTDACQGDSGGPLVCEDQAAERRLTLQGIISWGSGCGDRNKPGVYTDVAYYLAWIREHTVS
Wee1 stab conf – confirmation of human Wee1 degradation inhibitors. shares compounds with Wee1 degr inh. HeLa Luc-Wee1K328M degradation, luminescence; vehicle 0%, proteasome-blocked wells 100%. activation, % at 5 µM. 4% of 1,100 active; in the data active means activation above about 8.9%
The depositor's hits bear a star; x = no result given. Shown are actives, neighbours in structure and some others; about 1.8% of the full set was active somewhere.

SMILES | Platelet DG rel | thrombin 1536 | hK5 inh | Wee1 degr inh | FXIa inh | FXIIa inh | Wee1 stab conf
CN(Cc1ccon1)Cc1cn(Cc2ccccc2)nc1-c1ccc2c(c1)OCO2 | 7 | -6 | x | -1 | -1 | 3 | x
N#CCCC(CCC#N)C1=NCCc2ccccc21 | 1 | -10 | -2 | -4 | -2 | 1 | x
Cc1ccc2nc(-c3ccncc3)c(NC3CCCC3)n2c1 | -9 | -1 | -2 | -5 | 1 | -1 | x
COc1ccc(-c2noc(CN(C)Cc3ccc(C)o3)n2)cc1 | -3 | -5 | x | 12* | -4 | 3 | 3
O=[N+]([O-])/C=C\c1ccc(N2CCCC2)c(F)c1 | 6 | -7 | -1 | 16* | -5 | 7 | 0
COc1ccccc1N1CCN(/N=C/C=C\c2ccco2)CC1 | 19 | 2 | 6 | 24* | 6 | 16 | 2
COc1cc(N/N=C/c2ccccc2O)ncn1 | -3 | -2 | 2 | 5 | 11 | 2 | x
Nc1c2c(nc3sc4c(c13)CCCC4)-c1ccccc1CC2 | 2 | -5 | 3 | 18* | 3 | 8 | 1
Cc1ccc(NC(=O)NCc2c(C)nn(C)c2C)cc1Cl | 0 | -5 | -1 | 18* | -1 | 6 | 4
CCCC(C)C(=O)OCC(=O)NCc1ccc(OC)c(OC)c1 (stereo not drawn) | -8 | -1 | -2 | 14* | -8 | 6 | -2
CCN(CC)CCOC(=O)C1(c2ccccc2)CCOCC1 | 4 | 0 | -3 | 14* | 18 | 27 | 0
COc1cccc(/C=N/Nc2nn3cnnc3c3ccccc23)c1O | -10 | -3 | -183 | -4 | 2 | 16 | x
CC1CCN(CC(O)COc2cccc(F)c2)CC1 (stereo not drawn) | 35 | -8 | -9 | 14* | -2 | 10 | 1
CCN(CC)CCNC(=O)COc1ccc(Cl)cc1Cl | 12 | -6 | -15 | 11* | 3 | 10 | 0
CCC(=O)Nc1ccc(-c2cc3ccccc3oc2=O)cc1 | 11 | -16 | -33 | 22* | -7 | -2 | 6
COc1ccc(C2=NN(S(=O)(=O)c3ccccc3)C(c3ccccc3)C2)cc1 (stereo not drawn) | -1 | -5 | 1 | 11* | 1 | 9 | 2
Cc1ccc(OC(=O)CN2C(=O)c3ccccc3C2=O)cc1C | 3 | x | x | x | x | x | x
CC(OC(=O)CC1CCCCC1)C(=O)Nc1cccc(C#N)c1 (stereo not drawn) | -11 | x | x | x | x | x | x
COc1ccc(OC(C)C(=O)N2CCCc3ccccc32)cc1 (stereo not drawn) | -1 | -1 | -4 | 3 | -1 | 2 | x
Cc1nc(NC(=O)CSc2nnc(-c3ccc4c(c3)OCO4)o2)c(Cl)cc1Cl | 1 | -4 | -15 | 11* | 5 | 14 | 5
Cc1ccsc1/C=C(\C#N)C(=O)NC1CCS(=O)(=O)C1 (stereo not drawn) | -5 | -2 | -4 | 12* | 3 | 4 | 3
CCN(CCC(=O)O)c1ccccc1 | 16 | -1 | 6 | -1 | -8 | 2 | x
COc1ccc(/C=C2\CCC/C(=C\C=N\N(C)C)C2=O)cc1 | -13 | 1 | -8 | 1 | -1 | 6 | x
O=C(/C(=C/O)N=Nc1ccccc1)c1cccs1 | -2 | 6 | -1 | 11* | -2 | 3 | 2
Cc1ccc(Cl)cc1NC(=O)C1CCCN1S(=O)(=O)c1ccc(-c2ccc(=O)[nH]n2)s1 (stereo not drawn) | 2 | x | x | x | x | x | x
SMILES | Platelet DG rel | thrombin 1536 | hK5 inh | Wee1 degr inh | FXIa inh | FXIIa inh | Wee1 stab conf
O=C(c1ccc(NC(=O)C2(c3ccccc3)CCCC2)cc1)N1CCOCC1 | -1 | -1 | 2 | 27* | 4 | 11 | -2
Cc1cccc(-n2cc(-c3ccccc3)c3c(NN4CCOCC4)ncnc32)c1 | 3 | -4 | -4 | 24* | -4 | 2 | 1
CCCCNc1c2c(nc3c(-c4ccccc4)c(C)nn13)CCC2 | 0 | -3 | 3 | 13* | -6 | 9 | 2
O=C(CC1SC(=O)N(c2ccccc2)C1=O)Nc1ccccc1 (stereo not drawn) | 0 | -5 | 5 | 4 | -8 | 3 | x
OCC1(CCc2ccccc2)CCN(Cc2cc(Cl)ccc2O)CC1 | 0 | -6 | -6 | -2 | -7 | 0 | x
CCN(CC)S(=O)(=O)c1cc(NC(=O)CSc2nnc(-c3cccs3)o2)ccc1C | -13 | 20 | -5 | -1 | 2 | 15 | x
COc1ccc(C(=O)O)cc1S(N)(=O)=O | 5 | -2 | -4 | 2 | -5 | 5 | x
COc1cccc(NC(=O)Nc2ccc3c(c2)nnn3C)c1 | x | -7 | -15 | 16* | -8 | 2 | 0
Cc1ccc(S(=O)(=O)n2cccc2C)cc1 | -10 | x | x | x | x | x | x
O=C(NCCC1CCCCN1S(=O)(=O)c1cccs1)C(=O)Nc1cccc(F)c1 (stereo not drawn) | 2 | x | x | x | x | x | x
Cc1ccc(S(=O)(=O)n2ccc(-c3cccc(OCc4c(F)cccc4Cl)c3)n2)cc1 | 4 | 3 | 4 | -2 | -5 | 3 | x
COc1ccc(C)cc1NC(=O)CNC(=O)[C@@H]1Cc2ccccc2CN1 | -9 | x | x | x | x | x | x
O=C(CCSc1ccccc1)N1CCOCC1 | -3 | -2 | 1 | -2 | 10 | 12 | x
O=C(c1ccccc1Cl)N1CCSCC1 | -2 | -3 | -4 | 20* | 8 | 0 | -2
Cn1c(SCC(=O)c2ccccc2)nnc1-c1cnccn1 | 23 | 3 | -6 | 13* | -5 | 16 | -2
Cc1ccc(S(=O)(=O)CCC(=O)OC(C)C(=O)c2c(C)[nH]c3ccccc23)cc1 (stereo not drawn) | 11 | 1 | -8 | -3 | 8 | 13 | x
COc1ccc(NS(=O)(=O)c2ccc(N3CC(O)=C(c4ccccc4)C3=N)cc2)cc1 | 13 | -3 | 3 | -1 | 5 | 9 | x
Cc1ccc(-n2ncc(C#N)c2N)cc1 | 2 | -8 | -4 | 11* | -4 | 1 | 0
C=CCn1c(O)c(N=NC(=O)c2ccc3c(c2)OCO3)c2ccccc21 | 6 | -5 | -8 | -3 | -17 | -16 | x
Cc1cc(OCc2nnc(SC(C)C(=O)O)n2Cc2ccccc2)ccc1Cl (stereo not drawn) | 0 | -3 | 5 | 18* | 2 | 8 | -1
C=CCc1cccc2cc(C(=O)NC3CCCCC3)c(=O)oc12 | 3 | -12 | -5 | 17* | -6 | 2 | -1

Source: PubChem BioAssay
